Assay results published in ChEMBL document CHEMBL1667738, “Sesquiterpene benzoxazoles and sesquiterpene quinones from the marine sponge Dactylospongia elegans” (2011).

Legend:
MCF7 = assay: Cytotoxicity against human MCF7 cells after 48 hrs by SRB assay; type: functional; settings: MCF7, 48 h
How it was run: (§1)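 Cells grown in RPMI 1640 with L-glutamine and 5% fetal bovine serum, in a humidified incubator at 37 °C and 5% CO2. Seeded at 5000 cells/well. Pure compounds dissolved in DMSO, serially diluted in medium, and tested at 10 concentrations between 66.7 and 0.01 µg/mL. Total protein measured by SRB at 490 nm at 0 and 48 h. GI50 taken against vehicle-only and time-zero readings.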

CHO-K1 = assay: Cytotoxicity against Chinese hamster CHO-K1 cells after 48 hrs by SRB assay; settings: Cricetulus griseus, CHO-K1, 48 h
NCI-H460 = assay: Cytotoxicity against human H460 cells after 48 hrs by SRB assay; type: functional; settings: NCI-H460, 48 h; how it was run: as §1
SF-268 = assay: Cytotoxicity against human SF268 cells after 48 hrs by SRB assay; type: functional; settings: SF-268, 48 h; how it was run: as §1
HT-29 = assay: Cytotoxicity against human HT-29 cells after 48 hrs by SRB assay; type: functional; settings: HT-29, 48 h
How it was run: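 CHO-K1 (Chinese hamster ovary subclone) and HT-29 cells grown in MEM with Earle's salts, L-glutamine, nonessential amino acids and sodium pyruvate. Seeded at 5000 cells/well. Compounds dissolved in DMSO, serially diluted in medium, and tested at 10 concentrations spanning 66.7–0.01 µg/mL. SRB protein read at 490 nm at 0 and 48 h. GI50 derived against vehicle-only and time-zero values.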

Question: Which results are given for `C=C1CCC[C@H]2[C@](C)(CC3=C(O)C(=O)C=C(NCCC(=O)O)C3=O)[C@@H](C)CC[C@]12C` [SMENOSPONGINE C]?
Answer: GI50 (MCF7): 31 µM; GI50 (CHO-K1): 18 µM; GI50 (NCI-H460): 14 µM; GI50 (SF-268): 20 µM; GI50 (HT-29): 28 µM

Question: For `C=C1CCC[C@H]2[C@](C)(CC3=C(O)C(=O)C=C(NCC(=O)O)C3=O)[C@@H](C)CC[C@]12C` [SMENOSPONGINE B], which GI50 (MCF7) is on record?
Answer: 10 µM

Question: And the GI50 (CHO-K1)?
Answer: 3 µM

Question: What about the GI50 (NCI-H460) of the same compound?
Answer: 6 µM

Question: What about the GI50 (SF-268) of the same compound?
Answer: 9.7 µM

Question: What about the GI50 (HT-29) of the same compound?
Answer: 6 µM

Question: Which results are given for `C=C1CCC[C@H]2[C@](C)(CC3=C(O)C(=O)C=C(OC)C3=O)[C@@H](C)CC[C@]12C` [ILIMAQUINONE]?
Answer: GI50 (MCF7): 3.9 µM; GI50 (CHO-K1): 2 µM; GI50 (NCI-H460): 1.8 µM; GI50 (SF-268): 2.7 µM; GI50 (HT-29): 5.4 µM

Question: Which GI50 (MCF7) does the source give for `C=C1CCC[C@H]2[C@](C)(Cc3c(O)c(O)cc4ncoc34)[C@@H](C)CC[C@]12C` [NAKIJINOL B] here?
Answer: 35 µM

Question: What about the GI50 (CHO-K1) of the same compound?
Answer: 11 µM

Question: What about the GI50 (NCI-H460) of the same compound?
Answer: 24 µM

Question: And the GI50 (SF-268)?
Answer: 24 µM

Question: What about the GI50 (HT-29) of the same compound?
Answer: 21 µM

Question: Which GI50 (MCF7) does the source give for `C=C1CCC[C@@]23OC4=C(C[C@]2(C)[C@@H](C)CC[C@@]13C)C(=O)C(OC)=CC4=O` [DACTYLOQUINONE B] here?
Answer: 41 µM

Question: What about the GI50 (CHO-K1) of the same compound?
Answer: 43 µM

Question: What about the GI50 (NCI-H460) of the same compound?
Answer: 30 µM

Question: And the GI50 (SF-268)?
Answer: 32 µM

Question: And the GI50 (HT-29)?
Answer: 46 µM

Question: For `C=C1CCC[C@H]2[C@](C)(Cc3c(OC(C)=O)c(OC(C)=O)cc4ncoc34)[C@@H](C)CC[C@]12C` [NAKIJINOL B DIACETATE], which GI50 (MCF7) is on record?
Answer: 19 µM

Question: What about the GI50 (CHO-K1) of the same compound?
Answer: 5.2 µM

Question: And the GI50 (NCI-H460)?
Answer: 6.8 µM

Question: What about the GI50 (SF-268) of the same compound?
Answer: 9 µM

Question: What about the GI50 (HT-29) of the same compound?
Answer: 15 µM
